Results: article PMC11789357 (Journal of Translational Medicine, 2025)

What was measured:
[1] = system: BaF3-hEPOR cells; experiment: Western blot of EPOR downstream signaling; format: cell-based, murine; conditions: 10 min treatment, monitored 4 days
In short: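 They were exposed 10 min, pelleted, and resuspended in EPO-free medium. Lysates were taken at 0 min, 30 min, 1 h, 4 h and 1–4 days. Western blots on 4–20% gels were probed for p-ERK1/2 and p-STAT5.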

[2] = Single-dose PK study in healthy BALB/c mice; format: in vivo, mouse; conditions: SC 0.08 mg/kg single dose
In short: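 Female BALB/c mice received a single sc injection of test compound or peptide dimer. Blood was sampled at several times over 14 days, and serum drug level was measured by MSD immunoassay. Mean concentration–time curves gave Tmax, Cmax, t1/2, AUC0-t, AUC0-∞ and MRT.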

[3] = biological target: EPOR extracellular domain-IgFc construct (UniProt P19235); experiment: SPR
Chain of UniProt P19235 (P19235 25-250): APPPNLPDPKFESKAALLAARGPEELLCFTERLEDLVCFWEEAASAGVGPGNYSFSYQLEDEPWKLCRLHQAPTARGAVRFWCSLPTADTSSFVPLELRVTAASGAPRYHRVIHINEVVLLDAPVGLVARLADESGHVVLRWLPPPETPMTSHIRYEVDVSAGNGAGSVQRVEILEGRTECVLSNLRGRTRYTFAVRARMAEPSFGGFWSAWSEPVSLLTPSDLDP

[4] = system: UT-7 cells; experiment: CellTiter-Glo cell proliferation / survival assay; format: cell-based, human; conditions: medium without EPO; matched doses 1000 ng/mL (20 nM) vs 4 U/mL, 200 ng/mL (4 nM) vs 0.8 U/mL
[5] = system: UT-7 cells; conditions: ref [21], [23]; cited from earlier work

Question: Which “Phosphorylation levels of ERK1/2 MAPK and STAT5 after withdrawal” value [1] does the source give for `CC(=O)NCC(=O)NCC(=O)N[C@H](C(=O)N[C@@H](Cc1ccc(O)cc1)C(=O)N[C@@H](CO)C(=O)N[C@H]1CSSC[C@@H](C(=O)N[C@@H](CCCNC(=N)N)C(=O)N2CCC[C@H]2C(=O)N[C@@H](CCC(N)=O)C(=O)N[C@@H](CCCNC(=N)N)C(=O)NCC(=O)NCCC(=O)N[C@@H](CCCCNC(=O)CN(CC(=O)NCCCC[C@H](NC(=O)CCNC(=O)CNC(=O)[C@H](CCCNC(=N)N)NC(=O)[C@H](CCC(N)=O)NC(=O)[C@@H]2CCCN2C(=O)[C@H](CCCNC(=N)N)NC(=O)[C@@H]2CSSC[C@H](NC(=O)[C@H](CO)NC(=O)[C@H](Cc3ccc(O)cc3)NC(=O)[C@@H](NC(=O)CNC(=O)CNC(C)=O)[C@@H](C)O)C(=O)N[C@@H](Cc3c[nH]cn3)C(=O)N[C@@H](Cc3ccccc3)C(=O)NCC(=O)N[C@@H](C)C(=O)N[C@@H](CC(C)C)C(=O)N[C@@H]([C@@H](C)O)C(=O)N[C@@H](Cc3c[nH]c4ccccc34)C(=O)N[C@@H](C(C)C)C(=O)N2)C(N)=O)C(=O)CCN)C(N)=O)NC(=O)[C@H](C(C)C)NC(=O)[C@H](Cc2c[nH]c3ccccc23)NC(=O)[C@H]([C@@H](C)O)NC(=O)[C@H](CC(C)C)NC(=O)[C@H](C)NC(=O)CNC(=O)[C@H](Cc2ccccc2)NC(=O)[C@H](Cc2c[nH]cn2)NC1=O)[C@@H](C)O` [Peptide dimer] here?
Answer: Its value is “showed a decline”.

Question: What about the “Serum concentration” value [2] of the same compound?
Answer: The value was “mostly below detection limits”.

Question: Which Kd [3] does the source give for Pegmolesatide (peptide) here?
Answer: The Kd was 0.28 nM.

Question: Which results are given for “rHuEPO (ESPO 3000): recombinant human erythropoietin product ESPO 3000, Kyowa Kirin”?
Answer: Phosphorylation levels of ERK1/2 MAPK and STAT5 after withdrawal [1]: showed a decline; UT-7 cell proliferation under continuous treatment [4]: maintained cell proliferation over 7 consecutive days of treatment

Question: Which “Rate of internalization of the rHuEPO-receptor complex” value [5] does the source give for “rHuEPO: recombinant human erythropoietin, as cited from literature” here?
Answer: The value was 3.6 per hour.

Question: And the “Time to lysosomal degradation post-internalization” value [5]?
Answer: The value was 15 to 20 min.
